HNF4A DNA FP – change in binding of human HNF4A to DNA, primary screen, biochemical, fluorescence polarization, FITC-DNA | activity change, % at 10 µM | AID 1224865, 2016 | 1 h | actives 0.3% (n = 360,000); in the data active = activity change above about 30%, passing the limit was not always enough
Target sequence (P41235 whole entry, looked up): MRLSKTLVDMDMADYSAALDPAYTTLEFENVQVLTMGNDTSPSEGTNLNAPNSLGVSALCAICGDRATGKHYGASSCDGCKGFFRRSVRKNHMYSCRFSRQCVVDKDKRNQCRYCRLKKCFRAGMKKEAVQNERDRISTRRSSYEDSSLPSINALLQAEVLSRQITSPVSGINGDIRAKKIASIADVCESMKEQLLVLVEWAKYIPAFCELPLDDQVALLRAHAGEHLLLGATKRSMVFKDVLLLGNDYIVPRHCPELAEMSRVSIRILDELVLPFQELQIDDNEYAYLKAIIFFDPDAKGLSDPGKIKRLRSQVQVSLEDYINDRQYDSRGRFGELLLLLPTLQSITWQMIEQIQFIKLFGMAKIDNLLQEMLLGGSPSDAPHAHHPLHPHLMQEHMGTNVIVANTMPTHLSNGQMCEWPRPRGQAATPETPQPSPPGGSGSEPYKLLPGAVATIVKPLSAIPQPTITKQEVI
TPT1 inh – Candida albicans TPT1 enzyme inhibitors, primary screen, biochemical, fluorescence polarization; tRNA 2'-phosphotransferase TPT1 (Candida albicans SC5314); recombinant caTPT1, FP RNA substrate dephosphorylation; inhibition, % at 5 µM; actives 0.81% (n = 300,000); AID 1962, 2009;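 active = inhibition above the mean of all tested compounds plus 3 SD, set per screening campaign, cut at about 24% in these data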;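 also: plate controls were DMSO alone for no effect and ferristatin control at 100 nM for full effect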
PP1 inh – PP1-alpha phosphatase inhibitors, primary screen, counter-screen for PP5 inhibitor project, biochemical, fluorescence, OMFP substrate, single point; purified PP1alpha; inhibition, % at 6.7 µM; actives 0.9% (n = 320,000); AID 2235, 2010;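 active = inhibition above the mean inhibition of all tested compounds plus 3 SD, computed separately for each screening campaign, cut at about 15% in these data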
CSN inh – inhibitors of CSN-mediated cullin deneddylation, primary screen, biochemical, fluorescence polarization, uHTS; COP9 signalosome complex subunit 5 (Homo sapiens), Q92905; Purified CSN, SCF-Nedd8-OG deneddylation; actives 0.38% (n = 360,000); inhibition, % at 12.5 µM;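 active = pattern-corrected inhibition above about 35%, with an unprinted fluorescence ratio check between 0.5 and 1.5, limit read from the data, passing the limit was not always enough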;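 also: 0% = enzyme with substrate and 100% = substrate without enzyme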
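Material: purified human Csn5 enzyme expressed in HEK293T cells / Medium: Tris buffer pH 7.5, NaCl, DTT, Tween-20, trehalose, ovalbumin / Compound dosing: 12.5 µM single point / Schedule: 90 min incubation of compound, enzyme and substrate at room temperature / Signal: fluorescence polarization of the substrate / Control set: no-enzyme wells high, enzyme-with-substrate wells low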
Rpn11 block – Rpn11 (PSMD14) deubiquitinase inhibitors, primary screen, biochemical, fluorescence polarization, uHTS; AID 588493, 2011; inhibition, % at 20 µM; human 26S proteasome, Ub4-pepOG fluorescence polarization; 20S core pre-blocked with epoxomicin; 26S proteasome non-ATPase regulatory subunit 14 (Homo sapiens), O00487; actives 0.59% (n = 360,000);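 active = inhibition at 20 µM, scaled to each plate's controls, above about 33%, limit read from the data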
NadD block – inhibitors of S. aureus NadD, primary screen, biochemical, colorimetric, uHTS. Nicotinate-nucleotide adenylyltransferase NadD (Staphylococcus aureus N315). purified NadD enzyme, colorimetric absorbance read-out. actives 0.78% (n = 360,000). inhibition, % at 20 µM. AID 602399, 2012; in the data active = inhibition above about 26%
Rpn11 inh conf – Rpn11 (PSMD14) deubiquitinase inhibitors, confirmation, biochemical, fluorescence polarization, single concentration; purified human 26S proteasome, Ub4-pepOG fluorescence polarization; proteasome pretreated with epoxomicin; actives 29% (n = 1,900); shares compounds with Rpn11 block; inhibition, % at 20 µM
MMP-2 counter-1 – MMP-2 enzyme inhibition, confirmation, counter-screen for RPN11 inhibitor project, biochemical, fluorescence, single concentration; inhibition, % at 20 µM; actives 4% (n = 1,900); recombinant MMP-2, FRET peptide cleavage fluorescence; shares compounds with Rpn11 block;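 also: human MMP-2 activated beforehand with APMA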
Thrombin FP – bovine thrombin protease inhibition, confirmation, counter-screen for Rpn11 inhibitor project, biochemical, fluorescence polarization, single concentration; shares compounds with Rpn11 block; inhibition, % at 20 µM; bovine thrombin cleavage of Ub4-pepOG; actives 13% (n = 1,900);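 active = mean inhibition at least 40% at 20 µM, or signal 3 deviations below plate average, so some actives read negative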;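 also: plate controls were thrombin with DMSO for no effect and buffer wells lacking thrombin for full effect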
NadD conf – inhibitors of S. aureus NadD, confirmation, biochemical, colorimetric, single concentration | shares compounds with NadD block | purified S. aureus NadD, colorimetric enzyme assay | inhibition, % at 20 µM | actives 13% (n = 2,000); in the data active = inhibition mostly above about 42%, no sharp cut-off; inactive = mostly below about 42%
CSN5 deneddyl – Csn5 deneddylation inhibitors, confirmation, biochemical, fluorescence polarization, single concentration, SCF-Nedd8OG substrate; shares compounds with CSN inh; Csn5 deneddylation of SCF-Nedd8OG, 90 min; inhibition, % at 16.6 µM; actives 62% (n = 540); in the data active = inhibition above about 50%;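 also: 0% = DMSO with enzyme and 100% = no enzyme wells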
MMP-2 counter-2 – MMP-2 protease inhibition counter-screen, confirmation, counter-screen for CSN deneddylation inhibitor project, biochemical, fluorescence, single concentration; shares compounds with CSN inh; recombinant MMP-2, FRET substrate fluorescence, 60 min; inhibition, % at 16.6 µM; actives 33% (n = 540);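 active = corrected plate-normalized z-score of 5 or more, or -5 or less, or inhibition of 15% or more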;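 also: plate controls were DMSO wells with enzyme for no effect and buffer wells lacking MMP-2 for full effect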
Thrombin counter – blocks bovine thrombin in a CSN deneddylation counter-screen. shares compounds with CSN inh. bovine thrombin cleavage of Ub4-pepOG, fluorescence polarization. inhibition, % at 16.6 µM. actives 49% (n = 540). AID 720656;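 active = inhibition at or above a set limit, with a fluorescence interference ratio between 0.5 and a set maximum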
HNF4A confirm – change in HNF4A binding to DNA, retest, confirmation, biochemical, fluorescence polarization, FITC-DNA | 1 h | activity change, % at 12.5 µM | shares compounds with HNF4A DNA FP | actives 99% (n = 210); call rule not given here
Numbers without * were called inactive; · = not tested or not shown; + = active, no number; ! = repeats disagree. An excerpt weighted towards active compounds, which were near 2.7% of everything screened. Rule as the data show it, unless noted: active = inhibition above about 40%; inactive = the rest.

SMILES	HNF4A DNA FP	TPT1 inh	PP1 inh	CSN inh	Rpn11 block	NadD block	Rpn11 inh conf	MMP-2 counter-1	Thrombin FP	HNF4A confirm	others
Cc1ccc[n+](-c2nc3ccccc3nc2C(=C=[N-])C#N)c1	59.7*	14.5	-1.9	62.7*!	49.3*!	-2.7	11.6	-2.8	3.4	42.1*
O=C(Nc1nc(-c2ccccn2)cs1)C1CC1	1.6	3.0	8.7	1.9	-3.1	-1.0	·	·	·	·
O=C(Nc1ccc(C2=NCCN2)cc1)c1ccc(C(=O)Nc2ccc(C3=NCCN3)cc2)c(Cl)c1	60.5	2.1	4.9	114.0*	89.7*	29.9*	69.5*	47.1*	9.7	·	NadD conf=12.7;CSN5 deneddyl=-48.3;MMP-2 counter-2=71.9*;Thrombin counter=-4.1
CC1C(=O)N2CCCc3cc(S(=O)(=O)N4CCN(c5cccc(Cl)c5)CC4)cc1c32 (centres undefined)	3.4	-2.4	3.1	-1.5	-2.8	13.7	·	·	·	·
O=Cc1ccc(OCc2ccc3ccccc3c2)cc1	-2.7	0.0	1.2	5.4	2.0	-3.7	·	·	·	·
COc1cc(NS(=O)(=O)c2ccc(NC(=S)NC(=O)/C=C/c3ccco3)cc2)ncn1	-42.3	·	·	49.2*	41.5*	22.8	77.5*	24.1	46.8*	·	CSN5 deneddyl=60.9*;MMP-2 counter-2=23.4*;Thrombin counter=21.6*
Nc1ccn([C@@H]2O[C@H](CNCc3cc(Br)ccc3OCc3ccccc3)[C@@H](O)[C@H]2O)c(=O)n1	5.2	·	·	1.0	-6.1	-0.4	·	·	·	·
COCC(C)n1c(C)cc(C(=O)COC(=O)c2c(NC(C)=O)sc(C)c2C)c1C (centres undefined)	37.4*	-2.9	-1.8	25.6	48.9*	-6.3	-11.4	-184.1	-22.9	50.8*
C[C@@H]1c2ccccc2N2C[C@H](Cc3ccc(C(=O)c4ccccc4)cc3)C[C@@H]12	-2.0	·	·	1.1	9.6	7.5	·	·	·	·
COc1ccc(CC(=O)Nc2ccc(-c3nnc(-c4ccccc4)o3)cc2)cc1OC	36.4*	0.6	2.7	45.7*	69.0*	-11.6	22.1	14.0	-17.1	72.8*
Cc1cccc(NC(=O)c2cc3c(=O)n4ccccc4nc3s2)c1	44.9*	-0.7	-0.3	8.8	95.1*	2.2	7.1	-84.0	-20.7	55.0*
CC[n+]1ccccc1/C=C/c1ccc(N(C)C)cc1	50.4*	·	·	38.4*	95.5*	10.1	83.9*	-91.5	87.6*	·	CSN5 deneddyl=64.7*;MMP-2 counter-2=-73.2*;Thrombin counter=45.6*
Cc1nc(S/C(=C\c2ccc(-c3ccc(C(=O)O)c(Cl)c3)o2)C(=O)O)n[nH]1	-39.3	·	·	73.3*	66.9*	-4.8	197.4*	21.5	24.1	·	MMP-2 counter-2=18.6*;Thrombin counter=12.2
CC(CC(=O)NCCc1ccc(Cl)cc1)S(=O)(=O)c1ccc2c(c1)NC(=O)CO2 (centres undefined)	3.2	1.0	-5.2	-1.5	-1.3	-1.4	·	·	·	·
C/C(=N\NC(=O)c1ccc(OC2OCCOC2Oc2ccc(C(=O)N/N=C(\C)c3ccncc3)cc2)cc1)c1ccncc1 (centres undefined)	156.7*	1.6	2.3	98.8*	+	31.6*	191.7*	-489.0	50.8*	203.7*	NadD conf=10.6
CN(c1ccccc1)S(=O)(=O)c1ccc(C(=O)Nc2nnc(C3CC3)s2)cc1	-1.0	-1.4	-4.8	4.3	7.2	5.2	·	·	·	·
Cc1ccc(-c2nc(NC(=O)CSc3cc(C)c4ccccc4n3)ns2)cc1	161.6*	-3.7	0.3	175.4*	+	30.5*	-0.9	-6.4	26.9	94.1*	NadD conf=1.2
CCn1c2ccccc2c2cc(NC(=O)COC(=O)c3ccccc3O)ccc21	2.1	-2.6	-2.1	7.0	21.7	13.5	·	·	·	·
CC(=O)c1c(O)c(C)c(O)c2c1OC1=CC(=O)C(C(C)=O)C(=O)[C@@]12C (some centres undefined)	65.4*	·	·	24.4	111.0*	-5.6	120.4*	-21.9	108.6*	56.7*
CCN1/C(=C\c2ccc3cc(C)ccc3[n+]2CC)Sc2cc(C)c(C)cc21	106.6*	·	·	65.6*	91.8*	22.4	88.7*	-140.5	144.8*	·	CSN5 deneddyl=40.1;MMP-2 counter-2=19.9*;Thrombin counter=113.2*
CC1(C(=O)NC2CCCC2)CCC(=O)N1C1CCN(Cc2ccccc2)CC1 (centres undefined)	1.2	·	·	-3.6	-6.4	-5.8	·	·	·	·
CC1=NC(C)(C)CC2CCC(O)C12 (centres undefined)	1.1	·	·	-2.6	4.3	-0.6	·	·	·	·
C=CCCC(=O)N1C[C@H]2CON(C)[C@H]2C[C@H]1c1ccc(N2CCCCC2)cc1	42.7*	·	·	14.0	50.7*	-2.9	56.3*	10.1	44.8*	45.2*
